# Laboratory results published in ChEMBL document CHEMBL4732030, “Aloe-emodin derived azoles as a new structural type of potential antibacterial agents: design, synthesis, and evaluation of the action on membrane, DNA, and MRSA DNA isomerase” (RSC Med Chem, 2021).
# Test system: Pseudomonas aeruginosa
# Test: Antibacterial activity against Pseudomonas aeruginosa ATCC 27853 assessed as inhibition of bacterial growth after 24 hrs by microbroth dilution method
# Format: functional
# In short: (§1)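 Bacterial inoculum set to 1×10^5 CFU with sterile saline. Test agents and reference drugs, from DMSO stocks, diluted in Mueller-Hinton broth to 512, 256, 128, 64, 32, 16, 8, 4, 2, 1 and 0.5 µg/mL. Inoculated dilutions incubated 37 °C for 24 h.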
row,SMILES,MIC [µg/mL]
1,O=C1c2cccc(O)c2C(=O)c2c(O)cc(Cn3c4ccccc4c4ccccc43)cc21,64
2,O=C1c2cccc(O)c2C(=O)c2c(O)cc(Cn3ccnc3[N+](=O)[O-])cc21,64
3,Cn1ccnc1SCc1cc(O)c2c(c1)C(=O)c1cccc(O)c1C2=O,64
4,O=C1c2cccc(O)c2C(=O)c2c(O)cc(Cn3cnc4cc([N+](=O)[O-])ccc43)cc21,32
5,Cc1ncc([N+](=O)[O-])n1Cc1cc(O)c2c(c1)C(=O)c1cccc(O)c1C2=O,32
6,Cn1nnnc1SCc1cc(O)c2c(c1)C(=O)c1cccc(O)c1C2=O,64
7,O=C1c2cccc(O)c2C(=O)c2c(O)cc(Cn3nnc4ccccc43)cc21,64
8,Cc1ccc2c(c1)ncn2Cc1cc(O)c2c(c1)C(=O)c1cccc(O)c1C2=O,64
9,O=C1c2cccc(O)c2C(=O)c2c(O)cc(Cn3cnc4ccccc43)cc21,32

# Test system: Staphylococcus aureus
# Test: Antibacterial activity against Staphylococcus aureus ATCC 25923 assessed as inhibition of bacterial growth after 24 hrs by microbroth dilution method
# Format: functional
# In short: as §1
row,SMILES,MIC [µg/mL]
1,O=C1c2cccc(O)c2C(=O)c2c(O)cc(Cn3c4ccccc4c4ccccc43)cc21,16
2,O=C1c2cccc(O)c2C(=O)c2c(O)cc(Cn3ccnc3[N+](=O)[O-])cc21,32
3,Cn1ccnc1SCc1cc(O)c2c(c1)C(=O)c1cccc(O)c1C2=O,256
4,O=C1c2cccc(O)c2C(=O)c2c(O)cc(Cn3cnc4cc([N+](=O)[O-])ccc43)cc21,64
5,Cc1ncc([N+](=O)[O-])n1Cc1cc(O)c2c(c1)C(=O)c1cccc(O)c1C2=O,16
6,Cn1nnnc1SCc1cc(O)c2c(c1)C(=O)c1cccc(O)c1C2=O,16
7,O=C1c2cccc(O)c2C(=O)c2c(O)cc(Cn3nnc4ccccc43)cc21,256
8,Cc1ccc2c(c1)ncn2Cc1cc(O)c2c(c1)C(=O)c1cccc(O)c1C2=O,32
9,O=C1c2cccc(O)c2C(=O)c2c(O)cc(Cn3cnc4ccccc43)cc21,8

# Test system: Escherichia coli
# Test: Antibacterial activity against Escherichia coli assessed as inhibition of bacterial growth after 24 hrs by microbroth dilution method
# Format: functional
# In short: as §1
row,SMILES,MIC [µg/mL]
1,O=C1c2cccc(O)c2C(=O)c2c(O)cc(Cn3c4ccccc4c4ccccc43)cc21,128
2,O=C1c2cccc(O)c2C(=O)c2c(O)cc(Cn3ccnc3[N+](=O)[O-])cc21,64
3,Cn1ccnc1SCc1cc(O)c2c(c1)C(=O)c1cccc(O)c1C2=O,128
4,O=C1c2cccc(O)c2C(=O)c2c(O)cc(Cn3cnc4cc([N+](=O)[O-])ccc43)cc21,64
5,Cc1ncc([N+](=O)[O-])n1Cc1cc(O)c2c(c1)C(=O)c1cccc(O)c1C2=O,128
6,Cn1nnnc1SCc1cc(O)c2c(c1)C(=O)c1cccc(O)c1C2=O,128
7,O=C1c2cccc(O)c2C(=O)c2c(O)cc(Cn3nnc4ccccc43)cc21,128
8,Cc1ccc2c(c1)ncn2Cc1cc(O)c2c(c1)C(=O)c1cccc(O)c1C2=O,64
9,O=C1c2cccc(O)c2C(=O)c2c(O)cc(Cn3cnc4ccccc43)cc21,32

# Test system: Staphylococcus aureus
# Test: Potency index, ratio of norfloxacin MIC to compound MIC for antibacterial activity against Staphylococcus aureus incubated for 24 hrs by microbroth dilution method
# Format: functional
row,SMILES,Ratio
1,Cc1ncc([N+](=O)[O-])n1Cc1cc(O)c2c(c1)C(=O)c1cccc(O)c1C2=O,2
2,Cn1nnnc1SCc1cc(O)c2c(c1)C(=O)c1cccc(O)c1C2=O,2

# Test system: Klebsiella pneumoniae
# Test: Antibacterial activity against Klebsiella pneumoniae assessed as inhibition of bacterial growth after 24 hrs by microbroth dilution method
# Format: functional
# In short: as §1
row,SMILES,MIC [µg/mL]
1,O=C1c2cccc(O)c2C(=O)c2c(O)cc(Cn3c4ccccc4c4ccccc43)cc21,128
2,O=C1c2cccc(O)c2C(=O)c2c(O)cc(Cn3ccnc3[N+](=O)[O-])cc21,64
3,Cn1ccnc1SCc1cc(O)c2c(c1)C(=O)c1cccc(O)c1C2=O,128
4,O=C1c2cccc(O)c2C(=O)c2c(O)cc(Cn3cnc4cc([N+](=O)[O-])ccc43)cc21,64
5,Cc1ncc([N+](=O)[O-])n1Cc1cc(O)c2c(c1)C(=O)c1cccc(O)c1C2=O,128
6,Cn1nnnc1SCc1cc(O)c2c(c1)C(=O)c1cccc(O)c1C2=O,128
7,O=C1c2cccc(O)c2C(=O)c2c(O)cc(Cn3nnc4ccccc43)cc21,128
8,Cc1ccc2c(c1)ncn2Cc1cc(O)c2c(c1)C(=O)c1cccc(O)c1C2=O,64
9,O=C1c2cccc(O)c2C(=O)c2c(O)cc(Cn3cnc4ccccc43)cc21,64

# Test system: Staphylococcus aureus
# Test: Antibacterial activity against methicillin resistant Staphylococcus aureus assessed as inhibition of bacterial growth after 24 hrs by microbroth dilution method
# Format: functional
# In short: (§2)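 Inoculum adjusted in sterile saline to 1×10^5 CFU. Compounds dissolved in DMSO as stock, then diluted in Mueller-Hinton broth as a two-fold series from 512 to 0.5 µg/mL (11 levels). Inoculated dilutions incubated at 37 °C for 24 h, and the MIC recorded.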
row,SMILES,MIC [µg/mL]
1,O=C1c2cccc(O)c2C(=O)c2c(O)cc(Cn3c4ccccc4c4ccccc43)cc21,32
2,O=C1c2cccc(O)c2C(=O)c2c(O)cc(Cn3ccnc3[N+](=O)[O-])cc21,32
3,Cn1ccnc1SCc1cc(O)c2c(c1)C(=O)c1cccc(O)c1C2=O,128
4,O=C1c2cccc(O)c2C(=O)c2c(O)cc(Cn3cnc4cc([N+](=O)[O-])ccc43)cc21,64
5,Cc1ncc([N+](=O)[O-])n1Cc1cc(O)c2c(c1)C(=O)c1cccc(O)c1C2=O,64
6,Cn1nnnc1SCc1cc(O)c2c(c1)C(=O)c1cccc(O)c1C2=O,32
7,O=C1c2cccc(O)c2C(=O)c2c(O)cc(Cn3nnc4ccccc43)cc21,32
8,Cc1ccc2c(c1)ncn2Cc1cc(O)c2c(c1)C(=O)c1cccc(O)c1C2=O,64
9,O=C1c2cccc(O)c2C(=O)c2c(O)cc(Cn3cnc4ccccc43)cc21,32

# Test system: Staphylococcus aureus
# Test: Antibacterial activity against Staphylococcus aureus assessed as inhibition of bacterial growth after 24 hrs by microbroth dilution method
# Format: functional
# In short: as §1
row,SMILES,MIC [µg/mL]
1,O=C1c2cccc(O)c2C(=O)c2c(O)cc(Cn3c4ccccc4c4ccccc43)cc21,8
2,O=C1c2cccc(O)c2C(=O)c2c(O)cc(Cn3ccnc3[N+](=O)[O-])cc21,32
3,Cn1ccnc1SCc1cc(O)c2c(c1)C(=O)c1cccc(O)c1C2=O,128
4,O=C1c2cccc(O)c2C(=O)c2c(O)cc(Cn3cnc4cc([N+](=O)[O-])ccc43)cc21,32
5,Cc1ncc([N+](=O)[O-])n1Cc1cc(O)c2c(c1)C(=O)c1cccc(O)c1C2=O,4
6,Cn1nnnc1SCc1cc(O)c2c(c1)C(=O)c1cccc(O)c1C2=O,8
7,O=C1c2cccc(O)c2C(=O)c2c(O)cc(Cn3nnc4ccccc43)cc21,128
8,Cc1ccc2c(c1)ncn2Cc1cc(O)c2c(c1)C(=O)c1cccc(O)c1C2=O,32
9,O=C1c2cccc(O)c2C(=O)c2c(O)cc(Cn3cnc4ccccc43)cc21,32

# Test system: Staphylococcus aureus
# Test: Antibacterial activity against Staphylococcus aureus ATCC 29213 assessed as inhibition of bacterial growth after 24 hrs by microbroth dilution method
# Format: functional
# In short: as §2
row,SMILES,MIC [µg/mL]
1,O=C1c2cccc(O)c2C(=O)c2c(O)cc(Cn3c4ccccc4c4ccccc43)cc21,32
2,O=C1c2cccc(O)c2C(=O)c2c(O)cc(Cn3ccnc3[N+](=O)[O-])cc21,32
3,Cn1ccnc1SCc1cc(O)c2c(c1)C(=O)c1cccc(O)c1C2=O,128
4,O=C1c2cccc(O)c2C(=O)c2c(O)cc(Cn3cnc4cc([N+](=O)[O-])ccc43)cc21,32
5,Cc1ncc([N+](=O)[O-])n1Cc1cc(O)c2c(c1)C(=O)c1cccc(O)c1C2=O,128
6,Cn1nnnc1SCc1cc(O)c2c(c1)C(=O)c1cccc(O)c1C2=O,32
7,O=C1c2cccc(O)c2C(=O)c2c(O)cc(Cn3nnc4ccccc43)cc21,32
8,Cc1ccc2c(c1)ncn2Cc1cc(O)c2c(c1)C(=O)c1cccc(O)c1C2=O,32
9,O=C1c2cccc(O)c2C(=O)c2c(O)cc(Cn3cnc4ccccc43)cc21,32

# Test system: Escherichia coli
# Test: Antibacterial activity against Escherichia coli ATCC 25922 assessed as inhibition of bacterial growth after 24 hrs by microbroth dilution method
# Format: functional
# In short: as §1
row,SMILES,MIC [µg/mL]
1,O=C1c2cccc(O)c2C(=O)c2c(O)cc(Cn3c4ccccc4c4ccccc43)cc21,64
2,O=C1c2cccc(O)c2C(=O)c2c(O)cc(Cn3ccnc3[N+](=O)[O-])cc21,32
3,Cn1ccnc1SCc1cc(O)c2c(c1)C(=O)c1cccc(O)c1C2=O,128
4,O=C1c2cccc(O)c2C(=O)c2c(O)cc(Cn3cnc4cc([N+](=O)[O-])ccc43)cc21,32
5,Cc1ncc([N+](=O)[O-])n1Cc1cc(O)c2c(c1)C(=O)c1cccc(O)c1C2=O,64
6,Cn1nnnc1SCc1cc(O)c2c(c1)C(=O)c1cccc(O)c1C2=O,64
7,O=C1c2cccc(O)c2C(=O)c2c(O)cc(Cn3nnc4ccccc43)cc21,32
8,Cc1ccc2c(c1)ncn2Cc1cc(O)c2c(c1)C(=O)c1cccc(O)c1C2=O,32
9,O=C1c2cccc(O)c2C(=O)c2c(O)cc(Cn3cnc4ccccc43)cc21,16

# Test system: Acinetobacter baumannii
# Test: Antibacterial activity against Acinetobacter baumannii assessed as inhibition of bacterial growth after 24 hrs by microbroth dilution method
# Format: functional
# In short: as §1
row,SMILES,MIC [µg/mL]
1,O=C1c2cccc(O)c2C(=O)c2c(O)cc(Cn3c4ccccc4c4ccccc43)cc21,64
2,O=C1c2cccc(O)c2C(=O)c2c(O)cc(Cn3ccnc3[N+](=O)[O-])cc21,64
3,Cn1ccnc1SCc1cc(O)c2c(c1)C(=O)c1cccc(O)c1C2=O,32
4,O=C1c2cccc(O)c2C(=O)c2c(O)cc(Cn3cnc4cc([N+](=O)[O-])ccc43)cc21,32
5,Cc1ncc([N+](=O)[O-])n1Cc1cc(O)c2c(c1)C(=O)c1cccc(O)c1C2=O,32
6,Cn1nnnc1SCc1cc(O)c2c(c1)C(=O)c1cccc(O)c1C2=O,64
7,O=C1c2cccc(O)c2C(=O)c2c(O)cc(Cn3nnc4ccccc43)cc21,16
8,Cc1ccc2c(c1)ncn2Cc1cc(O)c2c(c1)C(=O)c1cccc(O)c1C2=O,64
9,O=C1c2cccc(O)c2C(=O)c2c(O)cc(Cn3cnc4ccccc43)cc21,32

# Test system: Enterococcus faecalis
# Test: Antibacterial activity against Enterococcus faecalis assessed as inhibition of bacterial growth after 24 hrs by microbroth dilution method
# Format: functional
# In short: as §1
row,SMILES,MIC [µg/mL]
1,O=C1c2cccc(O)c2C(=O)c2c(O)cc(Cn3c4ccccc4c4ccccc43)cc21,128
2,O=C1c2cccc(O)c2C(=O)c2c(O)cc(Cn3ccnc3[N+](=O)[O-])cc21,32
3,Cn1ccnc1SCc1cc(O)c2c(c1)C(=O)c1cccc(O)c1C2=O,128
4,O=C1c2cccc(O)c2C(=O)c2c(O)cc(Cn3cnc4cc([N+](=O)[O-])ccc43)cc21,16
5,Cc1ncc([N+](=O)[O-])n1Cc1cc(O)c2c(c1)C(=O)c1cccc(O)c1C2=O,128
6,Cn1nnnc1SCc1cc(O)c2c(c1)C(=O)c1cccc(O)c1C2=O,128
7,O=C1c2cccc(O)c2C(=O)c2c(O)cc(Cn3nnc4ccccc43)cc21,32
8,Cc1ccc2c(c1)ncn2Cc1cc(O)c2c(c1)C(=O)c1cccc(O)c1C2=O,32
9,O=C1c2cccc(O)c2C(=O)c2c(O)cc(Cn3cnc4ccccc43)cc21,16

# Test system: Pseudomonas aeruginosa
# Test: Antibacterial activity against Pseudomonas aeruginosa assessed as inhibition of bacterial growth after 24 hrs by microbroth dilution method
# Format: functional
# In short: as §1
row,SMILES,MIC [µg/mL]
1,O=C1c2cccc(O)c2C(=O)c2c(O)cc(Cn3c4ccccc4c4ccccc43)cc21,64
2,O=C1c2cccc(O)c2C(=O)c2c(O)cc(Cn3ccnc3[N+](=O)[O-])cc21,64
3,Cn1ccnc1SCc1cc(O)c2c(c1)C(=O)c1cccc(O)c1C2=O,128
4,O=C1c2cccc(O)c2C(=O)c2c(O)cc(Cn3cnc4cc([N+](=O)[O-])ccc43)cc21,32
5,Cc1ncc([N+](=O)[O-])n1Cc1cc(O)c2c(c1)C(=O)c1cccc(O)c1C2=O,64
6,Cn1nnnc1SCc1cc(O)c2c(c1)C(=O)c1cccc(O)c1C2=O,64
7,O=C1c2cccc(O)c2C(=O)c2c(O)cc(Cn3nnc4ccccc43)cc21,128
8,Cc1ccc2c(c1)ncn2Cc1cc(O)c2c(c1)C(=O)c1cccc(O)c1C2=O,32
9,O=C1c2cccc(O)c2C(=O)c2c(O)cc(Cn3cnc4ccccc43)cc21,64
